The values below come from ChEMBL document CHEMBL3526065, “Metabolism of [6]-shogaol in mice and in cancer cells” (Drug Metab Dispos, 2012).

A short description of data set [1]: Drug level in C57BL/6J mouse feces treated with [6]-shogaol at 200 mg/kg, po by HPLC-ECD analysis relative to control. Type of data set: ADME, organism-based. The arrangement: dose 200 mg/kg, route oral. The conditions noted are these: in vivo. The essentials:
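Female C57BL/6J mice gavaged once with 200 mg/kg in corn oil, or corn oil alone (n = 5 each). 24-h feces collected in metabolic cages. Feces extracted by sonication 90 min in MeOH/H2O (50/50) + 0.1% acetic acid, centrifuged, diluted fivefold. Analysed by HPLC with electrochemical array detection (Gemini C18, phosphate/acetonitrile/THF gradient), compared against vehicle controls.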

A short description of data set [2]: Drug level in human HCT116 cells treated with 10 uM [6]-shogaol after 24 hrs by HPLC-ECD analysis. It counts as ADME, cell-based. The settings on record: hct-116, 24 h. The essentials:
(§1)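 Cells (1.0 × 10⁶) attached 24 h in six-well plates, then exposed to 10 μM final in McCoy's 5A with 10% FBS. Extracted with equal volume acetonitrile, diluted 5-fold, analysed by HPLC with electrochemical detection.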

Data set [3] can be described thus: Antioxidant activity assessed as DPPH radical scavenging activity. It counts as physicochemical. A general note: The DPPH test is a chemical assay of radical scavenging.
The nature of data set [4]: Drug metabolism in human HCT116 cells assessed as retention time treated with 10 uM [6]-shogaol after 24 hrs by HPLC-ECD analysis. Type of data set: ADME, cell-based. The conditions noted are these: hct-116, 24 h. The procedure, abridged:
as §1

Data set [5] has as its system HT-29. In words: Drug level in human HT-29 cells treated with 10 uM [6]-shogaol by HPLC-ECD analysis. Type of data set: ADME, cell-based. The essentials:
as §1

Data set [6] is described as follows: Drug level in human H1299 cells treated with 10 uM [6]-shogaol after 24 hrs by HPLC-ECD analysis. Type of data set: ADME, cell-based. The conditions noted are these: nci-h1299, 24 h. The essentials:
as §1

The nature of data set [7]: Cytotoxicity against human HCT116 cells assessed as growth inhibition after 24 hrs by MTT assay. It counts as functional, cell-based. The conditions noted are these: HCT-116, 24 h. The procedure, abridged: (§2)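 Cells seeded at 3000/well, attached 24 h at 37°C, then exposed to test agents (0–80 μM, 0.1% DMSO final) for 24 h in McCoy's 5A with 10% FBS. Medium replaced with 2.41 mM MTT for 3 h at 37°C; formazan dissolved in DMSO, absorbance 550 nm. Viability as percentage of DMSO control; mean ± S.D., n = 6.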
For orientation: Tetrazolium assays rely on reduction of a dye to a coloured formazan, in cell work by metabolically active cells.

The nature of data set [8]: Cytotoxicity against human H1299 cells assessed as growth inhibition after 24 hrs by MTT assay. It counts as functional, cell-based. The settings on record: NCI-H1299, 24 h. The essentials: as §2
Data set [9] has as its system HCT-116. The experiment in a line: Induction of apoptosis in human HCT116 cells assessed as apoptotic cells at 40 uM after 24 hrs by TUNEL assay. Type of data set: functional. The essentials:
(§3)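 HCT-116 or H-1299 cells seeded at 1.0 × 10⁵/well, after 24 h exposed for 24 h to compound (10–80 μM) or DMSO control. Cells were proteinase K-pretreated, formaldehyde-fixed, and slide-mounted for peroxidase TUNEL staining. Ten fields per slide counted at 400×; brown-nucleus cells given as percentage of total cells; mean ± S.E., n = 10.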

The test system of data set [10] is NCI-H1299. In words: Induction of apoptosis in human H1299 cells assessed as apoptotic cells at 40 uM after 24 hrs by TUNEL assay. Type of data set: functional. The procedure, abridged:
as §3

The subject of data set [11] is HCT-116. The experiment in a line: Induction of apoptosis in human HCT116 cells assessed as apoptotic cells at 80 uM after 24 hrs by TUNEL assay. It counts as functional. The essentials:
as §3

The test system of data set [12] is NCI-H1299. The experiment in a line: Induction of apoptosis in human H1299 cells assessed as apoptotic cells at 80 uM after 24 hrs by TUNEL assay. Type of data set: functional. The essentials: as §3

Consider `CCCCC/C=C/C(O)CCc1ccc(O)c(OC)c1` (stereo not given), for which, in data set [1], the Drug excretion entry was “metabolite_detected”. In addition, in data set [2], the Drug metabolism result is on record as “metabolite_detected”. Take `CCCCCC(CC(=O)CCc1ccc(O)c(OC)c1)OC` (stereo not given): the Drug excretion result in data set [1] is listed as “metabolite_detected”. As usually defined, the IC50 is the midpoint of a concentration-inhibition curve. For `CCCCCCCCC[C@H](O)CC(=O)CCc1ccc(O)c(OC)c1`, in data set [3], the half-maximal inhibitory concentration (IC50) was found to be 12 µM. As for `CCCCCCC[C@H](O)CC(=O)CCc1ccc(O)c(OC)c1`, the 50% inhibitory concentration (IC50) in data set [3] was 20 µM. In the case of `CCCCCC(CC(O)CCc1ccc(O)c(OC)c1)SCC(N)C(=O)O` (stereo not given), the Drug excretion result in [1] is reported as “metabolite_detected”. As to `CCCCCC(CC(=O)CCc1ccc(O)c(OC)c1)SC[C@H](NC(=O)CC[C@H](N)C(=O)O)C(=O)NCC(=O)O` (stereo not given in full), the Retention_time in data set [4] amounted to 14.5 min. Take `CCCCCC(CC(=O)CCc1ccc(O)c(OC)c1)SC` (stereo not given): the Drug excretion result in data set [1] is “metabolite_detected”. On to `CCCCCC(CC(O)CCc1ccc(O)c(OC)c1)SCC(N)C(=O)NCC(=O)O` (stereo not given), for which, in data set [1], the Drug excretion entry was “metabolite_detected”. Same read-out and setting: as for `CCCCCC(CC(O)CCc1ccc(O)c(OC)c1)SC` (stereo not given), the entry is “metabolite_detected”; as for `CCCCCC(CC(O)CCc1ccc(O)c(OC)c1)SCC(NC(C)=O)C(=O)O` (stereo not given), “metabolite_detected”. As to `CCCCC[C@H](O)CC(=O)CCc1ccc(O)c(OC)c1` [GINGEROL], in data set [3], the concentration for half-maximal inhibition (IC50) came out at 28 µM.

Consider `CCCCCCCC(=O)CCc1ccc(O)c(OC)c1`, for which the Drug excretion entry in [1] is on record as “metabolite_detected”. The Drug metabolism entry in [2], in [5] and in data set [6] was “metabolite_detected” in each case. Besides, the concentration for half-maximal inhibition (IC50) came out at 84 µM in [7] and 66.5 µM in [8]. Besides, the Activity was 12.9% in data set [9], 8.3% in data set [10], 21.1% in data set [11] and 19.4% in data set [12]. On to `CCCCCC(CC(=O)CCc1ccc(O)c(OC)c1)SCC(NC(C)=O)C(=O)O` (stereo not given), for which the Drug excretion entry in data set [1] was “metabolite_detected”. `CCCCCCCC(=O)CCc1ccc(O)c(O)c1`: the Drug excretion entry in data set [1] is reported as “metabolite_detected”. With `CCCCCC(CC(=O)CCc1ccc(O)c(OC)c1)SCC(N)C(=O)O` (stereo not given), the Drug excretion result in data set [1] is recorded as “metabolite_detected”.
